{"source": "ChEMBL document CHEMBL4392863", "about": "“Spongian Diterpenes Including One with a Rearranged Skeleton from the Marine Sponge Spongia officinalis” (J Nat Prod, 2019)", "key": {"RAW264.7": {"tested_on": "RAW264.7", "assay": "Anti-inflammatory activity in mouse RAW264.7 cells assessed as inhibition of LPS-induced NO production pre-incubated for 2 hrs before LPS stimulation for 24 hrs by nitrate/nitrite assay", "type": "functional, cell-based", "summary_of_the_method": "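LPS-stimulated RAW264.7 macrophages were used following an earlier published protocol. Compounds from 30 mM DMSO stocks were diluted at room temperature to final test concentrations of 1−60 μM. NG-methyl-L-arginine acetate salt in DMSO served as the positive control. Inhibition of nitric oxide production was expressed as IC50.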"}, "[1]": {"assay": "Cytotoxicity against mouse RAW264.7 cells assessed as reduction in cell viability incubated for 24 hrs by MTT assay", "type": "cell-based"}}, "data": [{"smiles": "CC(=O)OC[C@@]12CC[C@@H]3[C@](C)(CC(=O)[C@@H](O)[C@]3(C)CO)[C@H]1CCc1cocc12", "values": [{"measurement": "IC50", "setting": "RAW264.7", "value": 12, "unit": "µM"}, {"measurement": "CC50 at 24 h", "setting": "[1]", "value": "> 60", "unit": "µM"}]}, {"smiles": "C[C@]12[C@@H](O)[C@]3(O)C(=O)OC[C@]3(C)[C@@H]1CC[C@@]1(CO)c3cocc3CC[C@@H]12", "values": [{"measurement": "IC50", "setting": "RAW264.7", "value": 32, "unit": "µM"}, {"measurement": "CC50 at 24 h", "setting": "[1]", "value": "> 60", "unit": "µM"}]}, {"smiles": "CO[C@@H]1O[C@H](OC)C2=C1CC[C@H]1[C@@]2(CO)CC[C@@H]2[C@]1(C)CC(=O)[C@H](O)[C@]2(C)CO", "values": [{"measurement": "IC50", "setting": "RAW264.7", "value": 22, "unit": "µM"}, {"measurement": "CC50 at 24 h", "setting": "[1]", "value": "> 60", "unit": "µM"}]}, {"smiles": "C[C@]12C[C@@H](O)C(=O)[C@](C)(CO)[C@@H]1CC[C@@]1(CO)c3cocc3CC[C@@H]12", "values": [{"measurement": "IC50", "setting": "RAW264.7", "value": "> 60", "unit": "µM"}, {"measurement": "CC50 at 24 h", "setting": "[1]", "value": "> 60", "unit": "µM"}]}, {"smiles": "CNC(=N)NCCC[C@H](N)C(=O)O", "note": "[TILARGININE ACETATE]", "values": [{"measurement": "IC50", "setting": "RAW264.7", "value": 17, "unit": "µM"}]}, {"smiles": "CCO[C@H]1OC(=O)C2=C1[C@]1(CO)CC[C@@H]3[C@](C)(CC(=O)[C@H](O)[C@]3(C)CO)[C@H]1CC2", "values": [{"measurement": "IC50", "setting": "RAW264.7", "value": 12, "unit": "µM"}, {"measurement": "CC50 at 24 h", "setting": "[1]", "value": "> 60", "unit": "µM"}]}, {"smiles": "C[C@]12CC(=O)[C@H](O)[C@](C)(CO)[C@@H]1CC[C@@]1(CO)c3cocc3CC[C@@H]12", "values": [{"measurement": "IC50", "setting": "RAW264.7", "value": 20, "unit": "µM"}, {"measurement": "CC50 at 24 h", "setting": "[1]", "value": "> 60", "unit": "µM"}]}, {"smiles": "CC(=O)OC[C@@]12CC[C@@H]3[C@](C)(CC(=O)[C@H](O)[C@]3(C)CO)[C@H]1CCc1cocc12", "values": [{"measurement": "IC50", "setting": "RAW264.7", "value": 15, "unit": "µM"}, {"measurement": "CC50 at 24 h", "setting": "[1]", "value": "> 60", "unit": "µM"}]}]}
